Assay results published in ChEMBL document CHEMBL1130417 (J Med Chem, 1997).
Where “and” joins values, the source holds several entries; their conditions need not be identical. Equal values may be shown once.

Key:
[1] = target: Delta-type opioid receptor (Rattus norvegicus, UniProt P33533); assay: Inhibition of radioligand [3H]DADLE binding to rat brain Opioid receptor delta 1
Method in brief: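 Rat brain membranes were labelled with [3H]DADLE (1.7–2.5 nM) for 3–4 h at 25 °C in Tris-HCl pH 7.4 with 100 mM choline chloride, 3 mM MnCl2, protease inhibitor cocktail and 100 nM DAMGO to block μ sites. Nonspecific binding was set with 20 μM levallorphan. Displacement used 8–10 drug concentrations, run twice. IC50 and slope factor came from curve fitting.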

[2] = target: Mu-type opioid receptor (Rattus norvegicus, UniProt P33535); assay: Inhibition of radioligand [3H]DAMGO binding to rat brain Opioid receptor mu 1 […]
Method in brief: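 Rat brain membranes were labelled with [3H]DAMGO (1–3 nM) for 4 h at 25 °C in 50 mM Tris-HCl pH 7.4 with protease inhibitor cocktail. Nonspecific binding was set with 20 μM levallorphan. Displacement used 8–10 drug concentrations, run twice, with drug diluted in Tris pH 7.4 containing 1 mg/mL BSA. IC50 and slope factor came from curve fitting.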

[3] = target: Opioid receptors; mu & delta (Rattus norvegicus) (UniProt P33533+P33535); assay: Mu/delta inhibitory ratio of compound determined Rat brain receptors
[4] = species: Cavia porcellus; assay: IC50 ratio on Mu receptor of GPI to the delta receptor MVD
Method in brief: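 The ratio is guinea pig ileum IC50 divided by mouse vas deferens IC50. Both tissues were electrically stimulated at 0.1 Hz, the ileum with 0.4-ms and the vas deferens with 2-ms pulses, and exposed to cumulative agonist doses.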

[5] = target: Mu-type opioid receptor (Cavia porcellus, UniProt P97266); assay: Agonist activity was evaluated in guinea pig ileum (GPI) preparations at Opioid receptor mu 1; format: functional, tissue-based
Method in brief: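 Longitudinal muscle–myenteric plexus strips from male Hartley guinea pig ileum (250–500 g) were held in 37 °C oxygenated Krebs bicarbonate under 1 g tension.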

[6] = target: Delta-type opioid receptor (Mus musculus, UniProt P32300); assay: Agonist activity was evaluated in mouse vas deferens (MVD) preparations at Opioid receptor delta 1; format: functional
Method in brief: (§1)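 Vas deferens from male ICR mice (25–40 g) was held in 37 °C oxygenated magnesium-free Krebs bicarbonate under 0.5 g tension. Tissue was field-stimulated at 0.1 Hz with 2-ms supramaximal pulses.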

[7] = species: Mus musculus; assay: Agonist activity was evaluated in mouse vas deferens (MVD) preparations at opioid delta receptor; format: functional; method in brief: as §1

Mu-type opioid receptor (Rattus norvegicus, UniProt P33535), sequence (P33535 whole entry): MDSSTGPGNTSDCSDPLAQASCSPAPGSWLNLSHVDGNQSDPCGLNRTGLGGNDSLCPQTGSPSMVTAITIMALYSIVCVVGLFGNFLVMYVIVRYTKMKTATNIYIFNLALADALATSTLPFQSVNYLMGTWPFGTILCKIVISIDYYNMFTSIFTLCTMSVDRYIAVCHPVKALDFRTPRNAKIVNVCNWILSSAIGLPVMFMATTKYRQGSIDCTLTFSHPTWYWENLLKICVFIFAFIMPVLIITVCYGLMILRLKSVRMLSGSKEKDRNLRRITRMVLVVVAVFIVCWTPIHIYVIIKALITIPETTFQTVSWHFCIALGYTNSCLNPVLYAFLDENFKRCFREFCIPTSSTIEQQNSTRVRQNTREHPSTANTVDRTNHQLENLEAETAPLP
Mu-type opioid receptor (Cavia porcellus, UniProt P97266), sequence (P97266 whole entry): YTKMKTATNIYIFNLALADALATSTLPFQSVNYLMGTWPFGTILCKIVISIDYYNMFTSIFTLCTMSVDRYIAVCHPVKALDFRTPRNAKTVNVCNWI
Delta-type opioid receptor (Mus musculus, UniProt P32300), sequence (P32300 whole entry): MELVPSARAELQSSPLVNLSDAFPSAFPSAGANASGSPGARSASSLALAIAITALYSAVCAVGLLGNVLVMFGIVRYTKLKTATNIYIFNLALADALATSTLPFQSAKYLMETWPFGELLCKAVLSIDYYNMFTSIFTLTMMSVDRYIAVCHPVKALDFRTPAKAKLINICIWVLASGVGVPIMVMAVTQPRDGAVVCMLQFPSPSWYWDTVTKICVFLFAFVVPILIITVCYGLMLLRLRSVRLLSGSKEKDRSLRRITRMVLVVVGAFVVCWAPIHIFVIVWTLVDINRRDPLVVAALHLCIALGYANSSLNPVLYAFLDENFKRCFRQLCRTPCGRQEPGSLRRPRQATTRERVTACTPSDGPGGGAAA
Opioid receptors; mu & delta (Rattus norvegicus), sequence (P33533 whole entry, looked up): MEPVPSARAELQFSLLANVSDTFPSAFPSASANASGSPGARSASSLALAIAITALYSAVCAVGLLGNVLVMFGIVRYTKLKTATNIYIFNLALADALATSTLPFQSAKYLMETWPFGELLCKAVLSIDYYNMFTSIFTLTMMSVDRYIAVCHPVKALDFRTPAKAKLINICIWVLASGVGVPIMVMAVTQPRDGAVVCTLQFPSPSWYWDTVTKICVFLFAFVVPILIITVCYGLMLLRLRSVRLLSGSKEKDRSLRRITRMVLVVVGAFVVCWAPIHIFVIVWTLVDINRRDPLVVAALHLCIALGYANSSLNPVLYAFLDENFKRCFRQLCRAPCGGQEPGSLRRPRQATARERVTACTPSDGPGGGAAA
Opioid receptors; mu & delta (Rattus norvegicus), sequence (P33535 whole entry, looked up): as the sequence (P33535 whole entry) above
Delta-type opioid receptor (Rattus norvegicus, UniProt P33533), sequence (P33533 whole entry): as the sequence (P33533 whole entry, looked up) above

C=CCN1C[C@@H](C)N([C@H](c2ccc(C(=O)N(CC)CC)cc2)c2cccc(F)c2)C[C@@H]1C (single isomer, unassigned)
IC50 [1]: 0.00475 µM
IC50 [2]: > 10 µM
Ratio [3]: > 2110

C=CCN1C[C@H](C)N([C@H](c2ccc(C(=O)N(CC)CC)cc2)c2cccc(O)c2)C[C@H]1C (stereo in doubt; (+)-1)
IC50 [1]: 0.00149 µM

C=CCN1C[C@H](C)N([C@H](c2ccc(C(=O)N(CC)CC)cc2)c2cccc(F)c2)C[C@H]1C (stereo in doubt; (+)-23) [listing 1 of 2 here]
Ratio [4]: 265
Ratio [3]: 677

C=CCN1C[C@H](C)N([C@H](c2ccccc2)c2ccc(C(=O)N(CC)CC)cc2)C[C@H]1C (stereo in doubt; (-)-26) [listing 1 of 2 here]
Ratio [3]: > 916

C=CCN1C[C@H](C)N([C@H](c2ccc(C(=O)N(CC)CC)cc2)c2cccc(F)c2)C[C@H]1C (stereo in doubt; (+)-23) [listing 2 of 2 here]
IC50 [5]: 2.6 µM
IC50 [1]: 0.00292 µM
IC50 [2]: 1.98 µM
IC50 [6]: 0.00977 µM and 0.0103 µM
IC50 [7]: 0.2 µM

C=CCN1C[C@H](C)N([C@H](c2ccccc2)c2ccc(C(=O)N(CC)CC)cc2)C[C@H]1C (stereo in doubt; (+)-26) [listing 1 of 2 here]
IC50 [1]: 0.06 µM
IC50 [2]: > 10 µM

C=CCN1C[C@H](C)N([C@@H](c2ccccc2)c2ccc(C(=O)N(CC)CC)cc2)C[C@H]1C (stereo in doubt; (+)-22) [listing 1 of 2 here]
IC50 [5]: 8.58 µM
IC50 [1]: 0.00094 µM
IC50 [2]: > 2.5 µM

C=CCN1C[C@H](C)N([C@H](c2ccccc2)c2ccc(C(=O)N(CC)CC)cc2)C[C@H]1C (stereo in doubt; (-)-26) [listing 2 of 2 here]
IC50 [5]: 1.78 µM
IC50 [1]: 0.00922 µM
IC50 [2]: 8.45 µM
IC50 [6]: 0.126 µM

C=CCN1C[C@H](C)N([C@H](c2ccc(C(=O)N(CC)CC)cc2)c2cccc(I)c2)C[C@H]1C
IC50 [5]: > 3 µM
IC50 [1]: 0.00391 µM
IC50 [2]: 1.23 µM
Ratio [3]: 314
IC50 [6]: 0.0442 µM

C=CCN1C[C@H](C)N([C@@H](c2ccccc2)c2ccc(C(=O)N(CC)CC)cc2)C[C@H]1C (stereo in doubt; (-)-22) [listing 1 of 2 here]
Ratio [3]: > 11.7

C=CCN1C[C@H](C)N([C@H](c2ccc(C(=O)N(CC)CC)cc2)c2cccc(F)c2)C[C@H]1C (stereo in doubt; (-)-23) [listing 1 of 2 here]
Ratio [3]: > 7.3

CC(NC(=O)[C@@H](N)Cc1ccc(O)cc1)C(=O)N[C@@H](Cc1ccccc1)C(=O)N[C@@H](CC(=O)O)C(=O)N[C@H](C(=O)N[C@H](C(=O)NCC(N)=O)C(C)C)C(C)C (single isomer, unassigned) [DELTORPHIN C]
IC50 [5]: 15 µM

C=CCN1C[C@H](C)N([C@@H](c2ccccc2)c2ccc(C(=O)N(CC)CC)cc2)C[C@H]1C (stereo in doubt; (+)-22) [listing 2 of 2 here]
Ratio [4]: 813
Ratio [3]: > 2660

C=CCN1C[C@H](C)N([C@@H](c2ccccc2)c2ccc(C(=O)N(CC)CC)cc2)C[C@H]1C (stereo in doubt; (-)-22) [listing 2 of 2 here]
IC50 [1]: 0.852 µM
IC50 [2]: > 10 µM

C=CCN1C[C@H](C)N([C@@H](c2ccc(C(=O)N(CC)CC)cc2)c2cccc(I)c2)C[C@H]1C
IC50 [1]: 0.0411 µM
IC50 [2]: 3.38 µM
Ratio [3]: 82.2

C=CCN1C[C@@H](C)N([C@H](c2ccc(C(=O)N(CC)CC)cc2)c2cccc(O)c2)C[C@@H]1C (single isomer, unassigned)
IC50 [1]: 0.00174 µM

C=CCN1C[C@H](C)N([C@H](c2ccccc2)c2ccc(C(=O)N(CC)CC)cc2)C[C@H]1C (stereo in doubt; (+)-26) [listing 2 of 2 here]
Ratio [3]: > 167

C=CCN1C[C@H](C)N([C@@H](c2ccc(C(=O)N(CC)CC)cc2)c2cccc(OC)c2)C[C@H]1C (stereo in doubt; (+)-25)
IC50 [2]: 5.71 µM

C=CCN1C[C@H](C)N([C@@H](c2ccc(C(=O)N(CC)CC)cc2)c2cccc(F)c2)C[C@H]1C
IC50 [1]: 0.0625 µM
IC50 [2]: > 10 µM
Ratio [3]: > 160

C=CCN1C[C@H](C)N([C@@H](c2ccc(C(=O)N(CC)CC)cc2)c2cccc(O)c2)C[C@H]1C
IC50 [1]: 0.0114 µM

C=CCN1C[C@H](C)N([C@@H](c2ccc(C(=O)N(CC)CC)cc2)c2cccc(OC)c2)C[C@H]1C (stereo in doubt; (-)-25)
IC50 [5]: 1.52 µM
IC50 [2]: 9.14 µM

C=CCN1C[C@H](C)N([C@H](c2ccc(C(=O)N(CC)CC)cc2)c2cccc(O)c2)C[C@H]1C (stereo in doubt; (-)-1)
IC50 [1]: 0.0583 µM

C=CCN1C[C@H](C)N([C@H](c2ccc(C(=O)N(CC)CC)cc2)c2cccc(F)c2)C[C@H]1C (stereo in doubt; (-)-23) [listing 2 of 2 here]
IC50 [1]: 1.38 µM
IC50 [2]: > 10 µM
